High-throughput results: PubChem BioAssay, several laboratories
Only some compounds are listed: those with a hit (about 1.4% of all), similar ones and a draw of the others.
PG9 Ab binder: binders of HIV-1 gp120 antibody PG9, primary screen, biochemical, TR-FRET; HIV-1 gp120 / PG9 antibody interaction; TR-FRET gp120-PG9 antibody binding; inhibition, % at 6.7 µM; hit rate 0.43% among 360,000; AID 624416, 2012; in the data active means inhibition above about 8.5%
NR1D1 modulator: modulators of Rev-erb alpha DNA binding, primary screen, biochemical, FITC-DNA, fluorescence polarization, uHTS; Nuclear receptor subfamily 1 group D member 1 (Homo sapiens), P20393; activity, % at 10 µM; hit rate 0.79% among 370,000; Rev-erbα–FITC-DNA binding, 90 min; AID 1259318, 2017;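 active means activity above about 14%, limit read from the data; passing the limit was not always enough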
NR2E3 ag-1: inhibitors of NR2E3-RetCOR corepressor binding, primary screen, NR2E3 agonist project, biochemical, TR-FRET, GST-NR2E3, biotin-RetCOR | Photoreceptor-specific nuclear receptor (Homo sapiens), Q9Y5X4 | 1536-well | inhibition of corepressor binding, % at 4.78 µM | hit rate 0.12% among 320,000 | AID 2300, 2010;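 active means percent inhibition above the cutoff of mean plus 3 SD of all tested compounds, set per screening campaign, cut at about 20% in these data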
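Material: NR2E3–RetCOR corepressor complex / Incubation: Compound–protein incubation for 5 h at 4 °C / Dosing: compound at 4.8 µM, single dose / Detection: time-resolved FRET / Benchmarks: high control biotin, low control 0.6% DMSO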
NR2E3 ag-2: NR2E3 agonists in two-hybrid cells, primary screen, cell-based, luminescence, CHO-S, Gal4-NCOR/VP16-NR2E3; Photoreceptor-specific nuclear receptor (Homo sapiens), Q9Y5X4; luciferase; inhibition of corepressor binding, % at 3.98 µM; hit rate 0.35% among 360,000;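 active means inhibition above the mean of all tested compounds plus 3 SD, cut at about 70% in these data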;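 further: higher means lower luciferase signal from less NR2E3 corepressor binding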
NR2E3 agonist cf: NR2E3 agonists, confirmation, biochemical, TR-FRET. shares compounds with NR2E3 ag-1. cell-free NR2E3 corepressor release, 5 h. activation (reported as inhibition), % at 3.98 µM. hit rate 39% among 360; in the data active means activation above about 20%
PPARg-NCOR2 ctr: agonists of PPARg-NCOR2 corepressor interaction, counter-screen for NR2E3 agonist project, biochemical, TR-FRET. shares compounds with NR2E3 ag-1. TR-FRET PPARg-NCOR2 coregulator interaction. inhibition, % at 3.98 µM. hit rate 45% among 360. AID 504787, 2011; in the data active means inhibition above about 20%
PG9 binder conf: binders of anti-gp120 antibody PG9, confirmation, biochemical, TR-FRET. shares compounds with PG9 Ab binder. TR-FRET PG9 antibody binding. inhibition, % at 6.7 µM. hit rate 90% among 1,500. AID 651571, 2012; in the data active means inhibition above about 9%
PGV04 Ab binding: binders of control antibody PGV04, counter-screen for PG9 antibody binder project, biochemical, TR-FRET, distinct HIV envelope site; AID 651604, 2012; hit rate 95% among 1,500; shares compounds with PG9 Ab binder; TR-FRET PGV04 antibody-gp120 binding; inhibition, % at 6.7 µM; in the data active means inhibition above about 9.5%
Numbers stand for hits; 0 = inactive; - = no result given.

SMILES | PG9 Ab binder | NR1D1 modulator | NR2E3 ag-1 | NR2E3 ag-2 | NR2E3 agonist cf | PPARg-NCOR2 ctr | PG9 binder conf | PGV04 Ab binding
Cc1nc2ccccc2nc1SCC(=O)N1CCC(C)CC1 | 38 | 0 | 22 | 0 | 0 | 0 | 34 | 42
COc1cccc(C2/C(=C(/O)c3ccc4c(c3)OCO4)C(=O)C(=O)N2CCN2CCOCC2)c1 (stereo not drawn) | 21 | 0 | 30 | 0 | 29 | 27 | 31 | 37
C=CCN1C/C(=C/c2ccccc2)N2C(=O)CC(c3ccccc3)N=C12 (stereo not drawn) | - | 0 | - | - | - | - | - | -
Cc1nonc1NC(=O)CSc1nc(C2CCCCC2)nc2ccccc12 | 0 | 0 | 0 | 0 | - | - | - | -
CCOc1cccc(C2C(C(=O)c3ccc(C)o3)=C(O)C(=O)N2CCCn2ccnc2)c1 (stereo not drawn) | 9.1 | 0 | 24 | 0 | 29 | 28 | 15 | 19
CC(C)Cc1c2c([nH]c(=S)c1C#N)CCCC2 | 15 | 0 | 38 | 0 | 34 | 36 | 0 | 0
CC(O)CNc1ncnc2nc[nH]c12 (stereo not drawn) | 0 | 0 | 0 | 0 | - | - | - | -
COCCCN1C(=O)C(O)=C(C(=O)c2ccc(C)o2)C1c1cccc(Br)c1 (stereo not drawn) | 19 | 0 | 45 | 0 | 20 | 20 | 20 | 26
Cc1cc(C)c(OCC(=O)Nc2ccc3c(c2)OCO3)cc1C | 18 | 0 | 29 | 0 | 0 | 0 | 20 | 24
Cc1cc(SCC(=O)NC2CCCC2)nc2ccccc12 | 16 | 0 | 22 | 0 | 0 | 0 | 31 | 44
O=C(O)CCC(=O)N1CCN(c2nc(-c3ccccc3Cl)c3cc(Br)ccc3n2)CC1 | 11 | 0 | 24 | 0 | 0 | 0 | 16 | 23
Cc1cccc(C)c1NC(=O)CCCCCC1NC(=O)NC1C (stereo not drawn) | 0 | 0 | 47 | 0 | 35 | 0 | - | -
Cc1cccc(N(C(=O)c2snc(C(N)=O)c2N)C(C(=O)NCc2ccccc2)c2ccncc2)c1 (stereo not drawn) | 0 | 0 | 0 | 0 | - | - | - | -
CCCCCC1NC(=O)NC1CCCCCC(=O)O (stereo not drawn) | 0 | 0 | 0 | 0 | - | - | - | -
C=CCOc1ccc(C2C(C(=O)c3ccc(C)o3)=C(O)C(=O)N2Cc2cccnc2)cc1 (stereo not drawn) | 11 | 0 | 20 | 0 | 0 | 0 | 27 | 31
C[C@@H]1NC(=O)N[C@@H]1CCCCCC(=O)O | 0 | 0 | 76 | 0 | 77 | 72 | - | -
O=C1C(=O)N(Cc2cccnc2)C(c2cccc(Br)c2)/C1=C(/O)c1ccc2c(c1)OCO2 (stereo not drawn) | 37 | 0 | 47 | 0 | 27 | 31 | 39 | 46
CCN(CC(=O)NC(C)C)Cc1nc2c(Br)cc(Br)cc2c(=O)[nH]1 | 23 | 0 | 55 | 0 | 56 | 48 | 40 | 52
COc1ccc(-c2nnn3c2Cn2c4ccccc4c(=O)n2[C@@H](C(C)C)C3)cc1 | - | 0 | - | - | - | - | - | -
CC1CCCN(C(=O)CSc2cnc3ccccc3n2)C1 (stereo not drawn) | 30 | 0 | 48 | 0 | 0 | 0 | 35 | 39
CCCC1CCC2(CC1)CCC2OC(=O)Nc1c(OC)cccc1OC (stereo not drawn) | - | 0 | - | - | - | - | - | -
